Laboratory results as given in ChEMBL document CHEMBL2062469, “1-(2-Mercaptobenzenesulfonyl)-3-hydroxyguanidines--novel potent antiproliferatives, synthesis and in vitro biological activity” (2012).

How the values were obtained:
Assay type in all cases: functional
CCRF-CEM = assay: Cytostatic activity against human CCRF-CEM cells
Method in brief: (§1)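 NCI-60 human tumor cell line screen run by the US National Cancer Institute under the NIH Developmental Therapeutics Program protocol. A single-dose prescreen at 10 µM came first. Selected compounds then went into the 5-dose assay. Cytostatic activity is reported as GI50 (µM).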

K562 = assay: Cytostatic activity against human K562 cells; method in brief: as §1
MOLT-4 = assay: Cytostatic activity against human MOLT4 cells; method in brief: as §1
[1] = Cytostatic activity against human […] cells; method in brief: as §1
SR = assay: Cytostatic activity against human SR cells
Method in brief: (§2)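 Human tumour cell lines from the NCI-60 panel, tested at the US National Cancer Institute under the NIH Developmental Therapeutics Program protocol. A single-dose prescreen at 10 µM came first. Selected compounds then went to a 5-dose assay, which gave GI50 and TGI values in µM.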

EKVX = assay: Cytostatic activity against human EKVX cells; method in brief: as §1
HOP-62 = assay: Cytostatic activity against human HOP62 cells; method in brief: as §1
HOP-92 = assay: Cytostatic activity against human HOP92 cells; method in brief: as §1
NCI-H226 = assay: Cytostatic activity against human NCI-H226 cells; method in brief: as §1
NCI-H23 = assay: Cytostatic activity against human NCI-H23 cells; method in brief: as §1
NCI-H322M = assay: Cytostatic activity against human NCI-H322M cells; method in brief: as §1
NCI-H460 = assay: Cytostatic activity against human NCI-H460 cells; method in brief: as §1
NCI-H522 = assay: Cytostatic activity against human NCI-H522 cells; method in brief: as §1
COLO 205 = assay: Cytostatic activity against human COLO205 cells; method in brief: as §1
HCC 2998 = assay: Cytostatic activity against human HCC2998 cells; method in brief: as §1
HCT-116 = assay: Cytostatic activity against human HCT116 cells; method in brief: as §1
HCT-15 = assay: Cytostatic activity against human HCT15 cells; method in brief: as §1
HT-29 = assay: Cytostatic activity against human HT-29 cells; method in brief: as §1
KM12 = assay: Cytostatic activity against human KM12 cells; method in brief: as §1
SW-620 = assay: Cytostatic activity against human SW620 cells; method in brief: as §2
SF-268 = assay: Cytostatic activity against human SF268 cells; method in brief: as §1
SF-295 = assay: Cytostatic activity against human SF295 cells; method in brief: as §1
SF-539 = assay: Cytostatic activity against human SF539 cells; method in brief: as §1
SNB-19 = assay: Cytostatic activity against human SNB19 cells; method in brief: as §1
SNB-75 = assay: Cytostatic activity against human SNB75 cells; method in brief: as §2
U-251 = assay: Cytostatic activity against human U251 cells; method in brief: as §2
LOX IMVI = assay: Cytostatic activity against human LOXIMVI cells; method in brief: as §1
Malme-3M = assay: Cytostatic activity against human MALME-3M cells; method in brief: as §1
M14 = assay: Cytostatic activity against human M14 cells; method in brief: as §1
MDA-MB-435 = assay: Cytostatic activity against human MDA-MB-435 cells; method in brief: as §1
SK-MEL-2 = assay: Cytostatic activity against human SK-MEL-2 cells; method in brief: as §1
SK-MEL-28 = assay: Cytostatic activity against human SK-MEL-28 cells; method in brief: as §1
SK-MEL-5 = assay: Cytostatic activity against human SK-MEL-5 cells; method in brief: as §1
UACC-257 = assay: Cytostatic activity against human UACC257 cells; method in brief: as §2
UACC-62 = assay: Cytostatic activity against human UACC62 cells; method in brief: as §2
IGROV-1 = assay: Cytostatic activity against human IGROV1 cells; method in brief: as §1
OVCAR-3 = assay: Cytostatic activity against human OVCAR3 cells; method in brief: as §1
OVCAR-4 = assay: Cytostatic activity against human OVCAR4 cells; method in brief: as §1
OVCAR-5 = assay: Cytostatic activity against human OVCAR5 cells; method in brief: as §1
OVCAR-8 = assay: Cytostatic activity against human OVCAR8 cells; method in brief: as §1
NCI/ADR-RES = assay: Cytostatic activity against human NCI-ADR-RES cells; method in brief: as §1
SK-OV-3 = assay: Cytostatic activity against human SKOV3 cells; method in brief: as §1
786-0 = assay: Cytostatic activity against human 786-0 cells; method in brief: as §1
A498 = assay: Cytostatic activity against human A498 cells; method in brief: as §1
ACHN = assay: Cytostatic activity against human ACHN cells; method in brief: as §1
CAKI-1 = assay: Cytostatic activity against human Caki1 cells; method in brief: as §1
RXF 393 = assay: Cytostatic activity against human RXF393 cells; method in brief: as §1
SN12C = assay: Cytostatic activity against human SN12C cells; method in brief: as §1
UO-31 = assay: Cytostatic activity against human UO31 cells; method in brief: as §2
PC-3 = assay: Cytostatic activity against human PC3 cells; method in brief: as §1
DU-145 = assay: Cytostatic activity against human DU145 cells; method in brief: as §1
MCF7 = assay: Cytostatic activity against human MCF7 cells; method in brief: as §1
MDA-MB-231 = assay: Cytostatic activity against human MDA-MB-231/ATCC cells; method in brief: as §1
Hs-578T = assay: Cytostatic activity against human Hs 578T cells; method in brief: as §1
BT-549 = assay: Cytostatic activity against human BT549 cells; method in brief: as §1
T47D = assay: Cytostatic activity against human T47D cells; method in brief: as §2
MDA-MB-468 = assay: Cytostatic activity against human MDA-MB-468 cells; method in brief: as §1

GI50 (CCRF-CEM): 1040 nM
GI50 (K562): 1530 nM
GI50 (MOLT-4): 1140 nM
GI50 (NCI-H226): 2010 nM
GI50 (NCI-H23): 1770 nM
GI50 (NCI-H322M): 1580 nM
GI50 (NCI-H460): 1790 nM
GI50 (NCI-H522): 240 nM
GI50 (COLO 205): 1750 nM
GI50 (HCC 2998): 1850 nM
GI50 (HCT-116): 1520 nM
GI50 (HCT-15): 2020 nM
GI50 (HT-29): 1850 nM
GI50 (SW-620): 1460 nM
GI50 (U-251): 1400 nM
GI50 (MDA-MB-435): 1380 nM
GI50 (SK-MEL-2): 2010 nM
GI50 (SK-MEL-28): 1680 nM
GI50 (SK-MEL-5): 1520 nM
GI50 (OVCAR-3): 1700 nM
GI50 (OVCAR-4): 1710 nM
GI50 (OVCAR-5): 2060 nM
GI50 (OVCAR-8): 1770 nM
GI50 (SK-OV-3): 1810 nM
GI50 (786-0): 2270 nM
GI50 (ACHN): 1700 nM
GI50 (PC-3): 1850 nM
GI50 (DU-145): 1670 nM
GI50 (MCF7): 1360 nM
GI50 (MDA-MB-231): 1680 nM
GI50 (BT-549): 1960 nM
GI50 (T47D): 1690 nM
GI50 (MDA-MB-468): 1530 nM
Structure (SMILES): N=C(NO)NS(=O)(=O)c1cc(-c2nnc(-c3ccccc3)s2)c(Cl)cc1SCc1ccc2c(c1)OCO2
TGI (CCRF-CEM): 3660 nM
TGI (K562): 3940 nM
TGI (MOLT-4): 3080 nM
GI50 [1]: 1760 nM
TGI [1]: 4520 nM
GI50 (SR): 880 nM
TGI (SR): 4100 nM
GI50 (EKVX): 1650 nM
TGI (EKVX): 2990 nM
GI50 (HOP-62): 1930 nM
TGI (HOP-62): 3710 nM
GI50 (HOP-92): 1820 nM
TGI (HOP-92): 5100 nM
TGI (NCI-H226): 4020 nM
TGI (NCI-H23): 3850 nM
TGI (NCI-H322M): 4280 nM
TGI (NCI-H460): 3560 nM
TGI (NCI-H522): 800 nM
TGI (COLO 205): 3280 nM
TGI (HCC 2998): 3590 nM
TGI (HCT-116): 3310 nM
TGI (HCT-15): 4340 nM
TGI (HT-29): 3430 nM
GI50 (KM12): 1640 nM
TGI (KM12): 3030 nM
TGI (SW-620): 2860 nM
GI50 (SF-268): 1610 nM
TGI (SF-268): 3320 nM
GI50 (SF-295): 1630 nM
TGI (SF-295): 3550 nM
GI50 (SF-539): 2150 nM
TGI (SF-539): 4100 nM
GI50 (SNB-19): 1770 nM
TGI (SNB-19): 3830 nM
GI50 (SNB-75): 1070 nM
TGI (SNB-75): 2340 nM
TGI (U-251): 2850 nM
GI50 (LOX IMVI): 1730 nM
GI50 (Malme-3M): 1710 nM
TGI (Malme-3M): 3600 nM
GI50 (M14): 1740 nM
TGI (M14): 3470 nM
TGI (MDA-MB-435): 2770 nM
TGI (SK-MEL-2): 3750 nM
TGI (SK-MEL-28): 3500 nM
TGI (SK-MEL-5): 2840 nM
GI50 (UACC-257): 1670 nM
TGI (UACC-257): 3230 nM
GI50 (UACC-62): 1700 nM
TGI (UACC-62): 3530 nM
GI50 (IGROV-1): 1680 nM
TGI (IGROV-1): 3950 nM
TGI (OVCAR-3): 3080 nM
TGI (OVCAR-4): 4980 nM
TGI (OVCAR-5): 4360 nM
TGI (OVCAR-8): 3740 nM
GI50 (NCI/ADR-RES): 3680 nM
TGI (SK-OV-3): 3340 nM
GI50 (A498): 1980 nM
TGI (A498): 5520 nM
TGI (ACHN): 3150 nM
GI50 (CAKI-1): 2030 nM
TGI (CAKI-1): 4420 nM
GI50 (RXF 393): 1680 nM
TGI (RXF 393): 3530 nM
GI50 (SN12C): 1620 nM
TGI (SN12C): 3450 nM
GI50 (UO-31): 1280 nM
TGI (UO-31): 3540 nM
TGI (PC-3): 4130 nM
TGI (DU-145): 3110 nM
TGI (MCF7): 3010 nM
TGI (MDA-MB-231): 3370 nM
GI50 (Hs-578T): 2410 nM
TGI (Hs-578T): 6610 nM
TGI (BT-549): 4000 nM
TGI (T47D): 4150 nM
TGI (MDA-MB-468): 2930 nM
